From PubChem
In the library only some 1.7% were active in any assay of this set; here they are far more common.
SUMO1 PPI mod: modulators of SUMO1 protein-protein interactions, primary screen, biochemical, uHTS. SUMO1 binding to a labelled peptide, TR-FRET, 1 h. inhibition, % at 20 µM. 360,000 tested, 0.33% active. AID 602429, 2012; in the data active = inhibition above about 37%
Target sequence (P63165 whole entry, looked up): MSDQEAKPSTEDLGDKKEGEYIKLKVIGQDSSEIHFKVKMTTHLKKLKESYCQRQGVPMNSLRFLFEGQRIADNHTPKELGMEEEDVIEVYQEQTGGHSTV
LMPTP inh: LMPTP phosphatase inhibitors, primary screen, biochemical, fluorescence intensity, uHTS | inhibition, % at 20 µM | 360,000 tested, 0.22% active | Low molecular weight phosphotyrosine protein phosphatase (Homo sapiens), P24666 | recombinant LMPTP-A, OMFP fluorogenic substrate;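 active = compounds that cut the enzyme signal by at least half of the control window in the single-dose screen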;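 note: plate controls were DMSO wells with enzyme plus substrate for no effect and substrate without enzyme for full effect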
Target sequence (P24666 whole entry, looked up): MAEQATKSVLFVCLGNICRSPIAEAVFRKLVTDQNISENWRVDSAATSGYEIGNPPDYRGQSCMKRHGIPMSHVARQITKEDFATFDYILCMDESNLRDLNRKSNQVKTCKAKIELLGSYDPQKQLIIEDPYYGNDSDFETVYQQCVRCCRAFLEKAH
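Assay system: LMPTP-A enzyme. Input: 0.625 nM LMPTP-A final. Probe or stimulus: 400 µM OMFP. Compound dosing: single 20 µM dose. Schedule: 50 min dark incubation at room temperature. Detection: fluorescence intensity of OMFP turnover product. Read-out: percent inhibition versus substrate-only and uninhibited controls. Benchmarks: no-enzyme low control, uninhibited high control.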
DNMT1 inh: human DNMT1 methyltransferase inhibitors, primary screen, biochemical, molecular beacon, fluorescence, HinP1I cleavage, uHTS; DNA (cytosine-5)-methyltransferase 1 (Homo sapiens), P26358; inhibition (reported as % activation of signal), % at 10 µM; 360,000 tested, 0.83% active; AID 588458, 2011; in the data active = inhibition above about 50%
Scp-1 inhibitor: Scp-1 phosphatase inhibitors, primary screen, biochemical, colorimetric, uHTS. Carboxy-terminal domain RNA polymerase II polypeptide A small phosphatase 1 (Homo …. Recombinant Scp1, phosphopeptide, malachite green phosphate absorbance. inhibition, % at 20 µM. 340,000 tested, 0.88% active;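 active = inhibition above about 50% at 20 µM, limit read from the data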;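 note: plate controls were DMSO wells with enzyme for no effect and wells lacking enzyme for full effect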
Target sequence (Q9GZU7 76-261 limits assumed): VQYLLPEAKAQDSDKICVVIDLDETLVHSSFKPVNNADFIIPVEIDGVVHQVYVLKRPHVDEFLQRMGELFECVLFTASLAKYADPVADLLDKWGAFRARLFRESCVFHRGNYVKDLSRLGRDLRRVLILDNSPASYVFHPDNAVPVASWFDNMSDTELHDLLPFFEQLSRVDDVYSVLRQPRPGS
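Test system: SCP-1 catalytic domain; Buffer or medium: Acidic Tris acetate buffer with magnesium and detergent; Also added: Phosphorylated 17-residue peptide substrate; Compound: single 20 µM dose, 1% DMSO; Schedule: enzyme reaction 45 min at room temperature, colour 5 min, stabilisation 30 min; Signal: Phosphate-binding colour reagent, absorbance read at 630 nm.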
STEP inh: STEP phosphatase inhibitors, primary screen, biochemical, fluorescence intensity, uHTS | Tyrosine-protein phosphatase non-receptor type 5 (Homo sapiens), P54829 | recombinant STEP, OMFP fluorogenic substrate | inhibition, % at 20 µM | 360,000 tested, 0.25% active;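 active = inhibition at 20 µM, scaled per plate between control wells, above about 37%, limit read from the data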;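 note: 0% = DMSO with enzyme and substrate and 100% = substrate only without enzyme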
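Material: STEP (striatal-enriched tyrosine phosphatase) enzyme, cell-free; Compound dosing: 20 µM single dose in 1% DMSO; Technique: fluorescence read at 480 nm ex / 540 nm em; Times: reaction 20 min, ambient temperature; Medium: 50 mM Bis-Tris pH 6.0 with 2.5 mM DTT and 0.005% Tween 20; Also added: OMFP at 25 µM.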
STEP conf: STEP phosphatase inhibitor hit confirmation, biochemical, fluorescence intensity, single concentration | shares compounds with STEP inh | recombinant STEP, OMFP fluorogenic substrate | inhibition, % at 20 µM | 520 tested, 32% active; call rule not given here;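 note: 0% = enzyme with substrate plus DMSO and 100% = substrate without enzyme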
Active calls of the source: *; . = no result shown.

SMILES	SUMO1 PPI mod	LMPTP inh	DNMT1 inh	Scp-1 inhibitor	STEP inh	STEP conf
CCN(CC)C(=O)c1cccc(-c2csc(C(C)(O)c3ccc(F)c(F)c3)n2)c1 (stereo not drawn)	-15.8	0.9	13.3	.	-1.5	.
O=C(NCCc1ccccc1)c1ccc(-c2ccc(F)cc2)o1	-4.5	0.7	6.6	26.4	-1.9	.
COc1ccc(S(=O)(=O)N(CC(=O)NCc2ccccn2)Cc2ccccc2)cc1	4.9	0.4	0.7	-4.9	-3.1	.
CCCCCn1c(N)c(-c2nc3ccccc3s2)c2c([N+](=O)[O-])nn(CC)c(=O)c21	11.2	3.8	-2.7	-5.3	3.2	.
S=c1[nH]nc(Cn2cnc3ccccc32)n1-c1ccccc1Cl	4.2	-2.5	4.1	5.8	3.3	.
CCCCNS(=O)(=O)c1cc(-c2nn(C)c(=O)c3ccccc23)ccc1C	-3.6	14.6	20.0	46.5	58.4*	27.1
COc1cccc(C2CC3(CC(C)(C)NC(=S)N3)Oc3cc(O)ccc32)c1 (stereo not drawn)	2.5	0.7	9.5	-1.3	112.1*	-4.8
COc1ccccc1CNC(=O)c1ccc(CS(=O)(=O)c2ccc(C)cc2)o1	5.4	1.7	20.2	19.3	3.1	.
COc1cc(C(=O)CCN2CCC(c3ccccc3)C2)cc(OC)c1OC (stereo not drawn)	-0.1	-2.9	5.6	-6.8	-3.3	.
Cc1ccc(N=C2NC(=O)/C(=C/c3cccnc3)S2)cc1C	-6.9	9.6	0.1	37.9	45.3*	15.3
Cc1ccc(C(=S)N2CCN(Cc3ccccc3)CC2)cc1	-4.4	0.9	2.0	1.6	86.9*	33.6
COc1ccc(NC(=S)NCCCN2CCCC2)cc1Cl	-7.0	-1.9	0.4	-16.9	89.9*	41.2*
S=C1NC[C@H](Cc2ccccc2)N1CC1CCN(CCCC2CCCC2)CC1	-2.3	1.7	5.1	15.5	43.0*	14.9
O=C1OCC2=C1C(c1ccc(F)cc1)c1cc3c(cc1N2)OCCO3 (stereo not drawn)	-31.2	0.6	-1.5	-4.2	2.4	.
Cc1cc([N+](=O)[O-])c(C)cc1-c1ccc(/C=N/n2cnnc2)o1	-12.8	9.0	1.7	45.7	49.8*	-1.0
COc1ccc(NC(=S)N(CCCN2CCC(C)CC2)Cc2cccs2)cc1Cl	-2.5	-0.4	-3.3	-4.2	56.2*	27.0*
COc1ccc(C(=O)Nc2cc(-c3ccc(C)cc3)no2)cc1	0.2	0.8	5.0	-1.1	93.7*	-5.3
Cc1ccc2nc3c(cc(C(=O)NCCc4ccccc4)c(=N)n3CCN3CCOCC3)c(=O)n2c1	-7.9	10.2	2.1	-3.0	8.4	.
CCCc1nc2ccccc2n1C(C(=O)NC(C)(C)C)C1CC1 (stereo not drawn)	4.0	-0.8	.	.	.	.
CN1CCN(C2=NC(=O)/C(=C/c3ccccc3OS(=O)(=O)c3ccccc3)S2)CC1	-25.4	-1.8	-3.0	-6.2	46.6*	22.5
COc1ccc(-c2nc(-c3ccccn3)ncc2S(C)(=O)=O)cc1	-2.5	-0.8	-1.1	-6.9	1.8	.
Cc1sc2nc(CSC(C)C(=O)Nc3ccc(Cl)cn3)[nH]c(=O)c2c1C (stereo not drawn)	5.9	-1.8	2.4	2.3	78.6*	59.6*
CCCCc1c(O)c2ccccc2n(CCCC)c1=O	5.7	0.3	-2.4	-6.3	-3.9	.
COC(=O)c1ccccc1CSc1nsc(/C=C/N(C)C)c1C#N	-4.6	4.1	-22.8	-10.1	85.7*	102.9*
CC(C)S(=O)(=O)C1=NSC2=NC(=O)/C(=C\c3ccc(-c4ccccc4)o3)C(=N)N21	4.2	1.3	-7.1	1.4	-2.8	.
SMILES	SUMO1 PPI mod	LMPTP inh	DNMT1 inh	Scp-1 inhibitor	STEP inh	STEP conf
CN1CCN(C(=O)/C=C/c2ccc3c(c2)OCO3)CC1	-4.1	-0.5	4.1	-2.4	57.0*	-1.8
OCCN1CCN(C(=S)c2ccc(Br)cc2)CC1	-1.6	-1.2	1.2	2.2	84.0*	39.5*
O=C1C=C(c2ccc3c(c2)OCO3)C[C@@H](c2ccc3c(c2)OCO3)C1	-4.1	0.6	6.2	6.0	-0.2	.
CN1CCN(C(=S)C(=O)Nc2ccccc2)CC1	0.1	-0.3	-2.0	-1.7	40.6*	22.9
Cc1ccc(Cn2c(SCCN3CCCCC3)nc3c2c(=O)[nH]c(=O)n3C)cc1	0.7	-2.3	-2.9	-3.9	61.1*	25.5
O=C(Nc1ccc(F)cc1)C(c1ccncc1)N1CCN(CC(=O)N2CCCC2)CC1 (stereo not drawn)	5.0	-1.0	.	.	.	.
Cc1ccc(-n2c(=O)[nH]c3c(C(N)=O)nc(C(C)C)nc32)cc1	-1.0	0.1	-0.4	-9.0	-2.2	.
COc1ccc2[nH]cc(CCNC(=O)c3ccccc3Cl)c2c1	2.0	-1.2	-29.3	-6.0	46.3*	11.9
CCOc1cccc(=O)c2c(C)n(CC(=O)c3ccccc3)c(C)c12	3.7	9.1	37.0	1.9	2.5	.
COc1ccc(N(C(=O)C(C)C)S(=O)(=O)c2cccs2)cc1	-0.7	-0.6	-2.1	-6.1	43.8*	9.8
O=S(=O)(Nc1ccc(Cl)cc1)c1ccc(N2CCOCC2)c(NC(=S)NCCN2CCOCC2)c1	-0.2	0.5	8.2	14.9	92.1*	70.8*
Nc1ccc2c(O)cc(S(=O)(=O)O)cc2c1	36.6	26.2	93.1*	67.3*	37.5*	67.9*
Cc1cccnc1NC(=O)CNC(=O)C12CC3CC(CC(C3)C1)C2	2.3	-1.9	0.1	-4.9	2.1	.
Cc1ccc(NC(=O)CN2C(=O)N/C(=C/c3ccccc3OCc3cccc(C(=O)O)c3)C2=O)cc1	-16.6	0.8	3.0	25.1	0.1	.
Cc1ccc(S(=O)(=O)NC(=O)C2(C)CCN2C(=O)CC2CCCCC2)nc1 (stereo not drawn)	11.2	-3.5	4.7	.	-1.6	.
CC(=O)Nc1ccccc1-c1nc2ccccc2nc1OCC(=O)c1ccc(Cl)cc1	-0.8	-0.7	-2.2	-4.4	56.8*	-3.0
O=C(N/N=C/c1ccncc1)c1cc(-c2ccc(Br)s2)[nH]n1	-9.8	1.4	2.3	5.9	-1.6	.
COc1ccc(-c2csc3nc(C(C)(C)C)oc(=O)c23)cc1OC	3.7	-2.0	0.0	-12.2	-3.6	.
O=C1C2CC=CCC2C(=O)N1c1nccs1 (stereo not drawn)	6.6	-1.6	2.7	-1.8	-1.2	.
CCCN(CC(=O)Nc1ccccc1OC)C(=O)Cc1ccc2c(c1)CCC2	-0.1	-0.1	-3.2	-4.9	71.4*	45.8*
CCOc1ccc(/C=N/NC(=O)c2[nH]c3ccc(C)cc3c2C)cc1	22.7	30.4	-6.6	-4.5	79.7*	6.3
Cn1c(=O)[nH]c(=O)c2c1nc(SCCN1CCCCC1)n2CCCc1ccccc1	-0.5	1.0	-0.8	-6.7	80.2*	45.6*
CN1CCN(C(=S)c2ccc(N(C)C)cc2)CC1	-1.2	0.1	0.1	-2.2	83.4*	26.5
